Assay results taken from ChEMBL document CHEMBL4376888, “Discovery of Potent, Selective, and Direct Acid Sphingomyelinase Inhibitors with Antidepressant Activity” (J Med Chem, 2020).
Active and inactive are the calls of the source. The calls are words filed in the database; no cut-off is given here.

Columns and labels:
[1] = tested on: NIH3T3; test: Cytotoxicity against mouse NIH/3T3 cells assessed as reduction in cell viability after 24 hrs by MTT assay; assay type: cell-based; settings: Mus musculus, NIH3T3, 24 h
In short: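 NIH3T3 cells in DMEM with 10 % FBS at 37 °C, 5 % CO₂, grown overnight, then inhibitor added for 24 h; viability read by MTT.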

[2] = tested on: Rattus norvegicus; test: In vivo inhibition of acid sphingomyelinase in Sprague-Dawley rat model of reserpine-induced depression assessed as residual enzyme activity in hippocampus at 24 mg/kg, ip administered twice daily for 2 weeks measured post-last dose by NBD-sphingomyelin substrate-based fluorescence assay (reference value: 73%); assay type: functional
In short: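 Cortex and hippocampus taken from half brain of reserpine-model rats treated ip twice daily for two weeks. Total protein by BCA. ASM assay on 300 μg protein with 4 μg NBD-sphingomyelin, run as the in vitro assay. NBD-ceramide fluorescence on TLC, expressed relative to normal control set at 100%. n=5, mean ± SD.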

[3] = Drug concentration in Sprague-Dawley rat brain at 48 mg/kg, ip after 2 hrs by LC-MS/MS analysis; assay type: ADME, organism-based; settings: read-out: Drug uptake
In short: (§1)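 Nine female SD rats, three per time point, single ip dose of 48 mg/Kg. At 0.5, 2 and 4 h rats were anesthetized with CO2. Heart blood was taken into EDTA-K2 and centrifuged 1500 g, 10 min, for plasma. Brain was weighed and homogenized 1:5 in 20% methanol-water. LC-MS/MS on a C18 column. Mean of 3.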

[4] = Drug concentration in Sprague-Dawley rat plasma at 48 mg/kg, ip after 2 hrs by LC-MS/MS analysis; assay type: ADME, organism-based; in short: as §1
[5] = Drug concentration in Sprague-Dawley rat brain at 48 mg/kg, ip after 4 hrs by LC-MS/MS analysis; assay type: ADME, organism-based; settings: read-out: Drug uptake; in short: as §1
[6] = tested on: Rattus norvegicus; test: Antidepressant activity in Sprague-Dawley rat model of reserpine-induced depression assessed as reduction in total time spent in center at 6 to 24 mg/kg, ip administered twice daily for 2 weeks measured for 5 mins by open field test; assay type: functional, organism-based
In short: (§2)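 Female SD rats (6-8 weeks, 200 g) given reserpine 4 mg/Kg ip daily to induce depression; test agent in 5% DMSO, 2% Tween 80, 5% glucose, ip twice daily for two weeks. Open field: 100×100 cm box, 25 squares, walls about 42 cm, tested 7:30–12:00. Rat placed in central square; centre time, grid crossings, rearing and grooming recorded over 5 min. n=8, mean ± SD.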

[7] = tested on: Rattus norvegicus; test: Antidepressant activity in Sprague-Dawley rat model of reserpine-induced depression assessed as increase in grooming frequency at 6 to 24 mg/kg, ip administered twice daily for 2 weeks measured for 5 mins by open field test; assay type: functional, organism-based; in short: as §2
[8] = target: T1, Sphingomyelin phosphodiesterase 2 (Homo sapiens) (UniProt O60906); test: Inhibition of neutral sphingomyelinase (unknown origin) at 100 uM using NBD-sphingomyelin as substrate after 30 mins by fluorescence based assay
T1 sequence (whole entry): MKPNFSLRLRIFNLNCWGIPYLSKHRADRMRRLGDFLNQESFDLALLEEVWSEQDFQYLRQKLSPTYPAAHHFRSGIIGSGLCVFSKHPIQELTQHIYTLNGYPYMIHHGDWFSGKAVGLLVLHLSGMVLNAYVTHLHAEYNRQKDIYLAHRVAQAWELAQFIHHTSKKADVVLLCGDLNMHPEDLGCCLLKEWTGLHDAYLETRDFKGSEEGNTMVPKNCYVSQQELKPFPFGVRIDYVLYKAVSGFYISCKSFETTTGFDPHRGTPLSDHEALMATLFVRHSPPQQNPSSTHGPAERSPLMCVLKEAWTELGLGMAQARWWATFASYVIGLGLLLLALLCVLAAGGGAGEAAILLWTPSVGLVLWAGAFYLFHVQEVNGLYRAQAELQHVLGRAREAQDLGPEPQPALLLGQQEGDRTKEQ
In short: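 Neutral sphingomyelinase assay run as the ASM cell-extract assay (NBD-sphingomyelin, 37 °C, 30 min, chloroform/methanol extraction, TLC, NBD-ceramide fluorescence). Buffer was 200 mM Tris-HCl pH 7.4 with 10 mM MgCl2 and 10 mM dithiothreitol. Tested at 100 μM.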

[9] = target: T2, Sphingomyelin phosphodiesterase (Homo sapiens, UniProt P17405); test: Inhibition of recombinant human acid sphingomyelinase (His62 to Pro628 residues) using NBD-sphingomyelin as substrate after 30 mins by fluorescence based assay
T2 sequence (P17405 whole entry): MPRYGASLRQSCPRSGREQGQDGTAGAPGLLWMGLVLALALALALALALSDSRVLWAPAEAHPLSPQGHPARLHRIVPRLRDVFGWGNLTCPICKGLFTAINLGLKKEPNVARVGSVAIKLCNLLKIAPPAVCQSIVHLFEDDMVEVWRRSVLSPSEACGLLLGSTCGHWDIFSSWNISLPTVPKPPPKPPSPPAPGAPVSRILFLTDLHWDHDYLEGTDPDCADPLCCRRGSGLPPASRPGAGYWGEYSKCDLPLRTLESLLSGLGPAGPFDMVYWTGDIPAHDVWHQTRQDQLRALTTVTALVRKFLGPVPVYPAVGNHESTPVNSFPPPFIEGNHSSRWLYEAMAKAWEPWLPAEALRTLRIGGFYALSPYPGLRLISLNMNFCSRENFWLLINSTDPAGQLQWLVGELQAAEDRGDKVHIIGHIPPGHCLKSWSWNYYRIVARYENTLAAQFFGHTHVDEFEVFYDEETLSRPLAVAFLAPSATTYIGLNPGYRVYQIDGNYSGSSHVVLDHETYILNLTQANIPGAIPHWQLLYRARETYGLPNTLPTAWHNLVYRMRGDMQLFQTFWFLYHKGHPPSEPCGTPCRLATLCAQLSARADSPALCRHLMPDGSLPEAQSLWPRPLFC
In short: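 Buffer 100 mM sodium acetate pH 4.7, 1% Triton X-100, 40 mM CaCl2, 100 μM ZnCl2. Inhibitors in DMSO at various concentrations, 37 °C, 30 min. NBD-ceramide fluorescence after chloroform/methanol extraction and TLC.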

[10] = Drug concentration in Sprague-Dawley rat brain at 48 mg/kg, ip after 0.5 hrs by LC-MS/MS analysis; assay type: ADME, organism-based; settings: read-out: Drug uptake; in short: as §1
[11] = tested on: Rattus norvegicus; test: Reversal of reserpine-induced inhibition of neurogenesis in ip dosed Sprague-Dawley rat hippocampus administered twice daily for 2 weeks by EDU-incorporation assay; assay type: functional, organism-based
In short: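 Rats given EDU 8 mg/kg twice in 1 day and sacrificed 96 h later. Brains shock-frozen and sectioned, washed with 2 mg/mL glycine and PBS, stained with 1X Click-iT solution for 30 min, washed with 0.5% Triton X-100. Counterstained with 1X Hoechst 33342 for 30 min, then imaged by fluorescence microscopy. n=5.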

[12] = Ratio of drug uptake in Sprague-Dawley rat brain to plasma at 48 mg/kg, ip after 2 hrs by LC-MS/MS analysis; assay type: ADME, organism-based; settings: read-out: BPR; in short: as §1
[13] = Drug uptake in human CMEC/D3 cells at 40 uM after 0.5 to 4 hrs by HPLC analysis; assay type: ADME, cell-based; settings: hcmec/d3, 40 µM
In short: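 hCMEC/D3 cells seeded at 2×10^5/well and grown to 80%. Compound added at a final 40 μM; serum-free medium as control. At time points, cells washed with ice-cold PBS, lysed on ice 30 min, spun 12000 rpm, 4 °C, 15 min. Lysate protein by BCA and compound content measured; uptake rate = lysate concentration/dose concentration. n=3.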

concentration at 2 h [3]: 4760 ng/g | concentration at 2 h [4]: 762 ng/mL | concentration at 4 h [5]: 1300 ng/g | inhibition [8]: inactive | IC50 [9]: 3.37 µM | concentration at 0.5 h [10]: 2120 ng/g | Kp at 2 h [12]: 6.49 | Drug uptake [13]: Active
Structure (SMILES): O=C(NO)c1cc(OCc2ccc(-c3ccc(Cl)cc3)cc2)no1
IC50 [1]: 161 µM | Activity [2]: 33% | Activity [6]: Active | Activity [7]: Active | Activity [11]: Dose-dependent effect
